Measurements pooled from the literature.
Lines come from different studies, so protocols differ.
Target: MAP kinase-interacting serine/threonine-protein kinase 1 (MKNK1, Homo sapiens, UniProt Q9BUB5)

The remaining binding of `N#Cc1ccc(NC(=O)Nc2ccccc2)cc1` is reported as 75% (cell-free assay; competition with immobilised ligand; 25 µM).
With `Cc1ccc(NC(=O)c2ccnc(C(F)(F)F)c2)cc1-c1cc(OCCO)nc(N2CCOCC2)c1` the remaining binding was 85% (binding; competition with immobilised ligand; 1 µM).
`C#Cc1cnc(Nc2ccnc(CO)c2)nc1Nc1ccccc1S(C)(=O)=NC#N` (centres unmarked) gave a remaining signal of 100% (cell-free assay; 1 µM).
`C1=C/COCc2cc(ccc2OCCN2CCCC2)Nc2nccc(n2)-c2cccc(c2)COC/1` gave a remaining binding of 78% (binding; 0.1 µM).
`CC(C)S(=O)(=O)c1ccc2nccc(Nc3ccc4sc(C5CCCC5)nc4c3)c2c1` gave an activity vs control of 106% (enzyme activity; inhibitor; 1 µM).
With `CCCCC(=O)Nc1ccc(-c2ccc3ncn(CCC)c(=O)c3c2)cn1` the remaining binding was 100% (binding; competition with immobilised ligand; 0.5 µM).
`CN1CCN(C(=O)c2ccc(NC(=O)Nc3ccc(N(C)c4ccnc(Nc5ccc(CS(C)(=O)=O)cc5)n4)cc3)cc2)CC1` has a remaining binding of 65% (binding; competition with immobilised ligand; 1 µM).
With `CO[C@@H]1[C@H](N(C)C(=O)c2ccccc2)C[C@H]2O[C@]1(C)n1c3ccccc3c3c4c(c5c6ccccc6n2c5c31)C(=O)NC4` the inhibition was 20% (enzyme activity; inhibitor; 1 µM).
With `C#Cc1cc(-c2cc(Nc3nc(N[C@@H](C)c4ccc(F)cn4)ncc3Cl)n[nH]2)ccc1C=O` the inhibition was 9.43% (enzyme activity; inhibitor; 0.2 µM).
`COc1ccc2oc(-c3ccc4nc(N)oc4c3)c/c(=N\c3ccccc3NC(=O)CCN)c2c1` gave a remaining binding of 107% (binding; 1 µM).
The inhibition of `CC#CC(=O)N1CCC[C@H]1c1nc(-c2ccc(C(=O)Nc3ccccn3)cc2)c2c(N)nccn12` is reported as 0% (enzyme activity; inhibitor; 1 µM).
